Reference: ChEMBL document CHEMBL3102810, “Alkylamino derivatives of pyrazinamide: synthesis and antimycobacterial evaluation” (Bioorg Med Chem Lett, 2014)
Converted amounts (≈) assume the structure as drawn. The source made the active and inactive calls. No cut-off for these calls is given here.

What was measured:
Nakaseomyces glabratus = experiment: Antifungal activity against Candida glabrata 20/I after 72 to 120 hrs by microdilution broth method; format: functional, organism-based
Klebsiella pneumoniae [1] = experiment: Antibacterial activity against ESBL positive Klebsiella pneumoniae J 14368/08 after 24 to 48 hrs by microdilution broth method; format: functional, organism-based
Method in brief: (§1)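 Antibacterial screen with compound concentrations up to a highest level of 500 µM. Results expressed as MIC in µM.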

[2] = test system: Trichophyton mentagrophytes; experiment: Antifungal activity against Trichophyton mentagrophytes after 72 to 120 hrs by microdilution broth method; format: functional, organism-based
[3] = test system: Mycolicibacterium smegmatis; experiment: Antimycobacterial activity against pyrazinamide-resistant Mycobacterium smegmatis; format: functional
Pichia kudriavzevii = experiment: Antifungal activity against Candida krusei E28 after 72 to 120 hrs by microdilution broth method; format: functional, organism-based
[4] = test system: Trichophyton mentagrophytes; experiment: Antifungal activity against Trichophyton mentagrophytes 445 after 72 to 120 hrs by microdilution broth method; format: functional, organism-based
Candida albicans = experiment: Antifungal activity against Candida albicans ATCC 44859 after 72 to 120 hrs by microdilution broth method; format: functional, organism-based
[5] = test system: Staphylococcus epidermidis; experiment: Antibacterial activity against Staphylococcus epidermidis H 6966/08 after 48 hrs by microdilution broth method; format: functional; conditions: for MIC95: H 6966/08, 48 h; method in brief: as §1
Klebsiella pneumoniae [6] = experiment: Antibacterial activity against Klebsiella pneumoniae D 11750/08 after 24 to 48 hrs by microdilution broth method; format: functional, organism-based; method in brief: as §1
[7] = test system: Mycobacterium tuberculosis; experiment: Antimycobacterial activity against pyrazinamide-sensitive Mycobacterium tuberculosis; format: functional
Pseudomonas aeruginosa = experiment: Antibacterial activity against Pseudomonas aeruginosa CCM 1961 after 24 to 48 hrs by microdilution broth method; format: functional, organism-based; method in brief: as §1
HepG2 = experiment: Cytotoxicity against human HepG2 cells after 24 hrs; format: cell-based; conditions: HepG2, 24 h
Method in brief: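 HepG2 human liver cells; loss of viability measured by a colorimetric tetrazolium-reduction assay. IC50 derived from the toxicity curves. Where limited solubility in the culture medium capped the tested concentration, only an estimate of the toxic concentration was given.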

Mycobacterium avium [8] = experiment: Antimycobacterial activity against pyrazinamide-resistant Mycobacterium avium; format: functional
Candida tropicalis = experiment: Antifungal activity against Candida tropicalis 156 after 72 to 120 hrs by microdilution broth method; format: functional, organism-based
Lichtheimia corymbifera = experiment: Antifungal activity against Absidia corymbifera 272 after 72 to 120 hrs by microdilution broth method; format: functional, organism-based
Staphylococcus aureus = experiment: Antibacterial activity against Staphylococcus aureus CCM 4516/08 after 24 to 48 hrs by microdilution broth method; format: functional, organism-based; method in brief: as §1
Mycobacterium kansasii [9] = experiment: Antimycobacterial activity against pyrazinamide-resistant Mycobacterium kansasii CNCTC My 235/80 after 5 days by microplate alamar blue assay; format: functional; conditions: CNCTC My 235/80, 120 h
Method in brief: (§2)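 Microplate alamar blue assay run at pH 5.6, using conditions optimized for pyrazinamide. Strains came from the Czech National Collection of Type Cultures. MIC was read in µg/mL and converted to µM using molecular weight.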

[10] = test system: Mycobacterium tuberculosis; experiment: Antimycobacterial activity against Mycobacterium tuberculosis H37Rv CNCTC My 331/88 after 5 days by microplate alamar blue assay; format: functional; conditions: H37Rv CNCTC My 331/88, 120 h; method in brief: as §2
Mycobacterium kansasii [11] = experiment: Antimycobacterial activity against pyrazinamide-resistant Mycobacterium kansasii; format: functional
Aspergillus fumigatus = experiment: Antifungal activity against Aspergillus fumigatus 231 after 72 to 120 hrs by microdilution broth method; format: functional, organism-based
Escherichia coli = experiment: Antibacterial activity against Escherichia coli CCM 4517 after 24 to 48 hrs by microdilution broth method; format: functional, organism-based; method in brief: as §1
Mycobacterium avium [12] = experiment: Antimycobacterial activity against pyrazinamide-resistant Mycobacterium avium CNCTC My 80/72 after 5 days by microplate alamar blue assay; format: functional; conditions: CNCTC My 80/72, 120 h; method in brief: as §2
[13] = test system: Staphylococcus epidermidis; experiment: Antibacterial activity against Staphylococcus epidermidis H 6966/08 up to 500 uM after 24 to 48 hrs by microdilution broth method; format: functional, organism-based; method in brief: as §1
Mycobacterium avium [14] = experiment: Antimycobacterial activity against pyrazinamide-resistant Mycobacterium avium CNCTC My 152/73 after 5 days by microplate alamar blue assay; format: functional; conditions: CNCTC My 152/73, 120 h; method in brief: as §2
[15] = Lipophilicity, log K of the compound by HPLC analysis; format: physicochemical
[16] = test system: Staphylococcus epidermidis; experiment: Antibacterial activity against methicillin-resistant Staphylococcus epidermidis H 5996/08 after 24 to 48 hrs by microdilution broth method; format: functional, organism-based
[17] = Selectivity index, ratio of IC50 for human HepG2 cells to MIC for Mycobacterium tuberculosis H37Rv CNCTC My 331/88; format: toxicity, cell-based; conditions: read-out: Selectivity Index
Method in brief: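 HepG2 human liver cell viability was measured by a colorimetric tetrazolium-reduction assay, and IC50 was derived from the toxicity curves. MIC against M. tuberculosis H37Rv came from the alamar blue microplate assay at pH 5.6. SI = IC50/MIC, both in molar units.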

[18] = test system: Mycolicibacterium fortuitum; experiment: Antimycobacterial activity against pyrazinamide-resistant Mycobacterium fortuitum; format: functional
Trichosporon asahii = experiment: Antifungal activity against Trichosporon asahii 1188 after 72 to 120 hrs by microdilution broth method; format: functional, organism-based
Enterococcus sp. = experiment: Antibacterial activity against Enterococcus sp. J 14365/08 after 24 to 48 hrs by microdilution broth method; format: functional, organism-based; method in brief: as §1
[19] = test system: Staphylococcus epidermidis; experiment: Antibacterial activity against Staphylococcus epidermidis H 6966/08 after 24 hrs by microdilution broth method; format: functional; conditions: H 6966/08, 24 h; method in brief: as §1

SMILES	Activity (Nakaseomyces glabratus)	Activity (Klebsiella pneumoniae [1])	Activity [2]	Activity (Pichia kudriavzevii)	Activity [4]	Activity (Candida albicans)	Activity (Klebsiella pneumoniae [6])	Activity (Pseudomonas aeruginosa)	Activity (Candida tropicalis)	Activity (Lichtheimia corymbifera)	Activity (Staphylococcus aureus)	MIC (Mycobacterium kansasii [9])	MIC [10]	Activity (Aspergillus fumigatus)	Activity (Escherichia coli)	MIC (Mycobacterium avium [12])	MIC (Mycobacterium avium [14])	log K [15]	Activity [16]	Activity (Trichosporon asahii)	other results
NC(=O)c1cnc(Cl)cn1	inactive	inactive	inactive	inactive	inactive	inactive	inactive	inactive	inactive	inactive	inactive	79 µM	317 µM	inactive	inactive	> 100 µg/mL	> 100 µg/mL	-0.3891	inactive	inactive	MIC [3]: 8 µg/mL (≈ 50.8 µM); Activity [5]: inactive; MIC [7]: 8 µg/mL (≈ 50.8 µM); IC50 (HepG2): 1600 µM; MIC (Mycobacterium avium [8]): 8 µg/mL (≈ 50.8 µM); MIC (Mycobacterium kansasii [11]): 8 µg/mL (≈ 50.8 µM); Activity [13]: inactive; selectivity ratio [17]: 5; MIC [18]: 8 µg/mL (≈ 50.8 µM); Activity (Enterococcus sp.): inactive
NC[C@@H]1O[C@H](O[C@H]2[C@@H](O)[C@H](O[C@@H]3[C@@H](O)[C@H](N)C[C@H](N)[C@H]3O[C@H]3O[C@H](CN)[C@@H](O)[C@H](O)[C@H]3N)O[C@@H]2CO)[C@H](N)[C@@H](O)[C@@H]1O [FRAMYCETIN]	–	–	–	–	–	–	–	–	–	–	–	–	–	–	–	–	–	–	–	–	MIC95 [5]: 15.6 µM (≈ 9.6 µg/mL); MIC95 [19]: 7.81 µM (≈ 4.8 µg/mL)
CC1(C)S[C@@H]2[C@H](NC(=O)Cc3ccccc3)C(=O)N2[C@H]1C(=O)O [PENICILLIN G]	–	–	–	–	–	–	–	–	–	–	–	–	–	–	–	–	–	–	–	–	MIC95 [5]: 250 µM (≈ 83.6 µg/mL); MIC95 [19]: 125 µM (≈ 41.8 µg/mL)
CCCCCCCNc1cnc(C(N)=O)cn1	inactive	inactive	inactive	inactive	inactive	inactive	inactive	inactive	inactive	inactive	inactive	53 µM	53 µM	inactive	inactive	> 100 µg/mL	> 100 µg/mL	0.4658	inactive	inactive	Activity [5]: inactive; IC50 (HepG2): > 250 µM; Activity [13]: inactive; selectivity ratio [17]: > 4.7; Activity (Enterococcus sp.): inactive
CCCCCCCCNc1cncc(C(N)=O)n1	inactive	inactive	inactive	inactive	inactive	inactive	inactive	inactive	inactive	inactive	inactive	100 µM	6 µM	inactive	inactive	100 µM	100 µM	0.6514	inactive	inactive	Activity [5]: inactive; IC50 (HepG2): 161 µM; Activity [13]: inactive; selectivity ratio [17]: 25.8; Activity (Enterococcus sp.): inactive
O=C(O)c1cn(C2CC2)c2cc(N3CCNCC3)c(F)cc2c1=O [CIPROFLOXACIN]	–	–	–	–	–	–	–	–	–	–	–	–	–	–	–	–	–	–	–	–	MIC95 [5]: 250 µM (≈ 82.8 µg/mL); MIC95 [19]: 250 µM (≈ 82.8 µg/mL)
CCCCCCNc1cncc(C(N)=O)n1	inactive	inactive	inactive	inactive	inactive	inactive	inactive	inactive	inactive	inactive	inactive	> 100 µg/mL	100 µg/mL	inactive	inactive	> 100 µg/mL	> 100 µg/mL	0.2051	inactive	inactive	MIC95 [5]: 125 µM (≈ 27.8 µg/mL); MIC95 [19]: 62.5 µM (≈ 13.9 µg/mL); Activity (Enterococcus sp.): inactive
